What all share (assay type): cell-based
The test system of series [1] is LPS-induced NO release in RAW264.7 cells. The series is described as follows: Inhibition of LPS-induced NO release, Griess reagent test. The conditions noted are these: Mus musculus, RAW264.7, 24 h, read-out: IC50 NO. The method, boiled down:
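Log-phase RAW264.7 cells were seeded at 4 × 10^5 cells per mL in 96-well plates and grown 24 h. They were pretreated with test compound or indomethacin for 30 min, then stimulated with LPS (0.5 mg L−1) for 24 h more. NO in the supernatant was measured by Griess method and quantified against an NaNO2 standard curve. IC50 came from dose–response experiments.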

Series [2] relates to LPS-induced IL-6 release in RAW264.7 cells. The series is described as follows: Inhibition of LPS-induced IL-6 production, ELISA. Conditions: Mus musculus, RAW264.7, 24 h, read-out: IC50 IL-6. The essentials: (§1)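 Log-phase RAW264.7 cells, 4 × 10^5 cells per mL, were grown 24 h before dosing. They received test compound or indomethacin for 30 min, then LPS (0.5 mg L−1) for a further 24 h. IL-6 or TNF-α in the culture medium was measured by commercial ELISA, reading absorbance at 450 nm against a standard curve. IC50 came from dose–response experiments.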
Background: ELISA stands for enzyme-linked immunosorbent assay.

Series [3] relates to LPS-induced TNF-α release in RAW264.7 cells. Description: Inhibition of LPS-induced TNF-α production, ELISA. The conditions noted are these: Mus musculus, RAW264.7, 24 h, read-out: IC50 TNF-α. The essentials: as §1
For a further series, the system named is RAW264.7 cells. The series is described as follows: Cytotoxicity, CCK-8 assay. The conditions noted are these: RAW264.7 cells, 24, 48 and 72 h; DEX 27.964 μM, 13b 12.326 μM, 13d 23.684 μM.

We go through one compound from publication PMC11134322 (RSC Advances, 2024).

Broadly, the IC50 is the concentration needed to halve the response being measured.

`C[C@@H]1C[C@H]2[C@@H]3CCC4=CC(=O)C=C[C@]4(C)[C@@]3(F)[C@@H](O)C[C@]2(C)[C@@]1(O)C(=O)CO` [DEX, dexamethasone]: the results for the IC50 in series [1], in series [2] and in series [3] were 21.2 ± 0.517 µM, 0.247 ± 0.073 µM and 27.8 ± 0.643 µM, respectively. Besides, in the series with RAW264.7 cells, the “cytotoxicity: cell activity / proliferation versus control (in words)” value is given as “no discernible change in cell activity”.
